# Source: ChEMBL document CHEMBL1139054, “Indanylacetic acid derivatives carrying aryl-pyridyl and aryl-pyrimidinyl tail groups--new classes of PPAR gamma/delta and PPAR alpha/gamma/delta agonists” (Bioorg Med Chem Lett, 2007)
# Activity calls are given as the source filed them. No cut-off for these calls is given here.
# Legend:
# [1] = target: T1, Peroxisome proliferator-activated receptor gamma (Mus musculus, UniProt P37238); test: Agonist activity at PPARgamma in mouse 3T3-L1 cells by IRBA; type: functional, cell-based
# T1 sequence (P37238 whole entry): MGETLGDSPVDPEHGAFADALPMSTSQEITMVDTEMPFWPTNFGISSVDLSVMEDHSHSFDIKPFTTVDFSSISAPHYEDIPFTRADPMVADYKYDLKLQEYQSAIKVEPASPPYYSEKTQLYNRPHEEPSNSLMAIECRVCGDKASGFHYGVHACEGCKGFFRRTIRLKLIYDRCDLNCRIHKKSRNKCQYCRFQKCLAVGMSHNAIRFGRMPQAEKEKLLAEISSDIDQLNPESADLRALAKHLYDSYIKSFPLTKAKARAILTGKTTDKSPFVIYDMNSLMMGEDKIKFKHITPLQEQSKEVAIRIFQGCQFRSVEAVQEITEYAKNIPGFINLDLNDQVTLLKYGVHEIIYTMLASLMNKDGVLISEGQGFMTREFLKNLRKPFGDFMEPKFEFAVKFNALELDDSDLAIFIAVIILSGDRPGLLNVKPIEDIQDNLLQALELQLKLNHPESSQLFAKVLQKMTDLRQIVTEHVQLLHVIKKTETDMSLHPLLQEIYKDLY
# [2] = target: T2, Peroxisome proliferator-activated receptor delta (Homo sapiens, UniProt Q03181); test: Agonist activity at human PPARdelta by FRET assay; type: functional
# T2 sequence (Q03181 whole entry): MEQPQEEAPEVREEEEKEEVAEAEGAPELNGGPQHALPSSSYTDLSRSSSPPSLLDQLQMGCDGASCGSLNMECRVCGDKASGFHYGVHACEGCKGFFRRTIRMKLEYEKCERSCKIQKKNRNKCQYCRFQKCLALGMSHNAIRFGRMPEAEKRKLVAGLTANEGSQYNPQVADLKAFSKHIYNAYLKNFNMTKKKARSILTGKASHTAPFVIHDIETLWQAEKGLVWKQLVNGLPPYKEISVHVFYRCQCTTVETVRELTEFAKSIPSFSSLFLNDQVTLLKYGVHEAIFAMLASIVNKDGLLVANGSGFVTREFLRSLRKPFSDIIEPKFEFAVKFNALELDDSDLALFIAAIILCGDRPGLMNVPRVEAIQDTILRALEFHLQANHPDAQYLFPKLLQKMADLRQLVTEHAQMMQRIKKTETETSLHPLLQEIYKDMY
# [3] = target: T3, Peroxisome proliferator-activated receptor alpha (Homo sapiens, UniProt Q07869); test: Agonist activity at human PPARalpha by FRET assay; type: functional
# T3 sequence (Q07869 whole entry): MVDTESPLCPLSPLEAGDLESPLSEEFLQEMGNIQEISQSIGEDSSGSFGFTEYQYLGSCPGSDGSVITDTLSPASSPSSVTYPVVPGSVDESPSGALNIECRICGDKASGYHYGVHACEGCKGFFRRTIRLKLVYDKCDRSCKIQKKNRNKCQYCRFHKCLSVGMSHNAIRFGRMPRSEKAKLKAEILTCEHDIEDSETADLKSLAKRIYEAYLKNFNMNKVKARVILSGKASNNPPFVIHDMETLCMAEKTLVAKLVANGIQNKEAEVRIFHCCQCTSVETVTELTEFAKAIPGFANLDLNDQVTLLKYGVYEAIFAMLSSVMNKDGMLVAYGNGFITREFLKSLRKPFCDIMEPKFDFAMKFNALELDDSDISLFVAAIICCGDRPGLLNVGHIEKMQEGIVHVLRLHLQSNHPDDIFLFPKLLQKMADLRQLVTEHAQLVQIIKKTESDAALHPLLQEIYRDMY
# Outline: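 Human PPARα ligand-binding domain (GST-tagged) incubated with compound, europium-labeled anti-GST antibody, biotinylated coactivator-binding peptide and streptavidin-APC. FRET read at excitation 340 nm, emission 615 and […]. Means of at least two experiments.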
# [4] = target: T2, Peroxisome proliferator-activated receptor delta; test: Activity at human PPARdelta expressed in CV1 cells by GAL4 transactivation assay; type: cell-based, CV-1
# Outline: (§1)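 GAL4 transactivation in CV-1 cells (2.8 × 10⁴ per well, grown overnight in 10% FBS medium). Cells transiently transfected (Lipofectamine/Plus) with Gal4/PPAR-LBD fusion, UAS/firefly luciferase and Renilla luciferase plasmids. After overnight culture in charcoal/dextran-treated 10% FBS medium, compound added for 24 h. Dual luciferase read-out; EC50 from dose–response curve; means of at least two experiments.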
# [5] = target: T4, Peroxisome proliferator-activated receptor delta (Mus musculus, UniProt P35396); test: Activity at mouse PPARdelta expressed in CV1 cells by GAL4 transactivation assay; type: cell-based, CV-1; outline: as §1
# T4 sequence (P35396 whole entry): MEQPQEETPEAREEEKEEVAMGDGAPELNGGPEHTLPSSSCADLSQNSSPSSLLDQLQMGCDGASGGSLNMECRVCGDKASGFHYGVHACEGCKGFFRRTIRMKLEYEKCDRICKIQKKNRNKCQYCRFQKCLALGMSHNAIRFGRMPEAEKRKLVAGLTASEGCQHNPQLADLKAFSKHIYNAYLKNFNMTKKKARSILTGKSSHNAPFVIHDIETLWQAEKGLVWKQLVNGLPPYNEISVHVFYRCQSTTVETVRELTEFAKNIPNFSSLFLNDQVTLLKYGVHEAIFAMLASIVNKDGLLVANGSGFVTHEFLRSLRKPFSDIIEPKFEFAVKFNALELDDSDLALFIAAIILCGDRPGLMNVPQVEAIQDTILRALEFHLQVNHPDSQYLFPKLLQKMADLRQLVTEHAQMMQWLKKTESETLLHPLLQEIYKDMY
# [6] = target: T3, Peroxisome proliferator-activated receptor alpha; test: Activity at human PPARalpha expressed in CV1 cells by GAL4 transactivation assay; type: cell-based, CV-1; outline: as §1
# [7] = target: T5, Peroxisome proliferator-activated receptor alpha (Mus musculus, UniProt P23204); test: Activity at mouse PPARalpha expressed in CV1 cells by GAL4 transactivation assay; type: cell-based, CV-1; outline: as §1
# T5 sequence (P23204 whole entry): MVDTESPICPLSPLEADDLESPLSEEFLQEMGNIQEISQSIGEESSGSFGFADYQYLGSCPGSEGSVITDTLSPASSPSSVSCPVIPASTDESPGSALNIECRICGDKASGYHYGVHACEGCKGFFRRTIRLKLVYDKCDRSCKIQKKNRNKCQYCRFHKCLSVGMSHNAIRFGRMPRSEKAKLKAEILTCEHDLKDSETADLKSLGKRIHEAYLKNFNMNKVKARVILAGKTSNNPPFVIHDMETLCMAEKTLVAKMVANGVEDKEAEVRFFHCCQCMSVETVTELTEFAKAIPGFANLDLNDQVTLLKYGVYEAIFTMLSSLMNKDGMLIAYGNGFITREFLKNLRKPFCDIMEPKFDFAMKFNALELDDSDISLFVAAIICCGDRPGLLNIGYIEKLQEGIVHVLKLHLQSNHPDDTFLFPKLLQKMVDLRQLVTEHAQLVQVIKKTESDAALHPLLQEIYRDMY
# [8] = tested on: Mus musculus; test: Reduction of plasma glucose level in orally dosed db/db mouse after 7 days; type: functional; settings: po, 168 h
# Outline: (§2)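 Female db/db mice grouped by equal mean plasma glucose, then given compound orally once daily for 7 days in 0.5% methylcellulose in water; fed ad libitum. Plasma glucose measured about 24 h after the last dose. Percent change from drug = ((Tf/Ti)/(Vf/Vi) − 1) × 100, correcting for vehicle-group change.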
# [9] = tested on: Mus musculus; test: Reduction of plasma glucose level in db/db mouse at 10 mg/kg, po after 7 days; type: functional, organism-based; design: dose 10 mg/kg; outline: as §2
# [10] = tested on: Rattus norvegicus; test: Reduction of glucose level in Zucker fa/fa rat at 10 mg/kg after 10 days; type: functional, organism-based; design: dose 10 mg/kg
# [11] = Half life in rat at 3 mg/kg, po; type: ADME, organism-based; design: dose 3 mg/kg, route oral; settings: in vivo
# [12] = tested on: Rattus norvegicus; test: AUC in rat at 3 mg/kg, po; type: ADME, organism-based, Plasma; design: dose 3 mg/kg, route oral; settings: in vivo
# [13] = Cmax in rat at 3 mg/kg, po and 3 mg/kg, iv; type: ADME, organism-based; settings: in vivo
# [14] = Bioavailability in rat at 3 mg/kg, po; type: ADME, organism-based; settings: in vivo
# [15] = tested on: Mus musculus; test: Reduction of triglycerides level in hApoA1 mouse at 30 mg/kg, po after 10 days; design: scale not given: the % may be the effect or the level left
# [16] = tested on: Mus musculus; test: Increase in HDL-cholesterol level in hApoA1 mouse at 30 mg/kg, po after 10 days
Compound,EC50 [1] [nM],EC50 [2] [nM],EC50 [3] [nM],further results
Cc1cnc(-c2ccc(C(C)C)cc2)nc1N(C)CCCOc1ccc2c(c1)CC[C@H]2CC(=O)O,29,34,990,IC50 [4]: 49 nM; IC50 [5]: 610 nM; IC50 [6]: 237 nM; IC50 [7]: 2530 nM
Cc1cnc(-c2ccc(Cl)cc2)nc1N(C)CCCOc1ccc2c(c1)CC[C@H]2CC(=O)O,2800,7,1130,–
Cc1cnc(-c2ccc(F)cc2)nc1N(C)CCCOc1ccc2c(c1)CC[C@H]2CC(=O)O,860,7,2120,–
CCOc1csc(-c2ccc(OCCCOc3ccc4c(c3)CC[C@H]4CC(=O)O)nc2)n1,411,3,807,–
CCc1csc(-c2ccc(OCCCOc3ccc4c(c3)CC[C@H]4CC(=O)O)nc2)n1,264,3,421,–
CC(=O)c1ccc(-c2ncc(C)c(N(C)CCCOc3ccc4c(c3)CC[C@H]4CC(=O)O)n2)cc1,237,83,6550,–
CCc1ccc(-c2nc(C)cc(N(C)CCCOc3ccc4c(c3)CC[C@H]4CC(=O)O)n2)cc1,600,11,920,–
Cc1ccc(-c2ncc(C)c(N(C)CCCOc3ccc4c(c3)CC[C@H]4CC(=O)O)n2)cc1,780,9,1150,–
CCOc1cccc(-c2ncc(C)c(N(C)CCCOc3ccc4c(c3)CC[C@H]4CC(=O)O)n2)c1,6930,7,3540,–
Cc1cnc(-c2ccc(C(C)(C)C)cc2)nc1N(C)CCCOc1ccc2c(c1)CC[C@H]2CC(=O)O,156,28,641,–
Cc1cnc(-c2cccc(Cl)c2)nc1N(C)CCCOc1ccc2c(c1)CC[C@H]2CC(=O)O,582,23,2370,–
COc1ccc(-c2ncc(C)c(N(C)CCCOc3ccc4c(c3)CC[C@H]4CC(=O)O)n2)cc1,7010,12,1390,–
CCc1ccc(-c2ncc(CC)c(N(C)CCCOc3ccc4c(c3)CC[C@H]4CC(=O)O)n2)cc1,950,2,120,–
CCc1ccc(-c2ncc(C)c(N(C)CCCOc3ccc4c(c3)CC[C@H]4CC(=O)O)n2)cc1,145,10,200,IC50 [4]: 30 nM; IC50 [5]: 370 nM; IC50 [6]: 175 nM; IC50 [7]: 670 nM
CCc1ccc(-c2nccc(N(C)CCCOc3ccc4c(c3)CC[C@H]4CC(=O)O)n2)cc1,800,25,565,–
Cc1nc(-c2ccc(OCCCOc3ccc4c(c3)CC[C@H]4CC(=O)O)nc2)sc1C,511,5,6780,–
CCc1ccc(-c2ncc(F)c(N(C)CCCOc3ccc4c(c3)CC[C@H]4CC(=O)O)n2)cc1,360,16,425,–
CC(=O)c1sc(-c2ccc(OCCCOc3ccc4c(c3)CC[C@H]4CC(=O)O)nc2)nc1C,35,9,1390,IC50 [4]: 56 nM; IC50 [5]: 1390 nM; IC50 [6]: > 6000 nM; ED50 [8]: 6.7 mg/kg; Activity [9]: Active; Activity [10]: Active; half-life [11]: 5 h; AUC [12]: 26 µM·h; Cmax [13]: 2800 nM; bioavailability [14]: 48%; Activity [15]: -32%; Activity [16]: 22%
Cc1cnc(-c2ccccc2)nc1N(C)CCCOc1ccc2c(c1)CC[C@H]2CC(=O)O,678,24,6610,–
Cc1cccc(-c2ncc(C)c(N(C)CCCOc3ccc4c(c3)CC[C@H]4CC(=O)O)n2)c1,670,41,4390,–
CCOc1ccc(-c2ncc(C)c(N(C)CCCOc3ccc4c(c3)CC[C@H]4CC(=O)O)n2)cc1,161,58,3090,–
